Reference: PMC5333931 (ACS chemical neuroscience, 2016)

Key:
[1] = target: T1, 5-HT2A receptors (Homo sapiens, UniProt P28223); assay: [3H]ketanserin competition binding in HEK293 cell membrane preparations; conditions: for fold lower binding affinity than risperidone (1): [3H]ketanserin, HEK293 membranes
[2] = target: T1, 5-HT2A receptors; assay: Intracellular Ca2+ release; assay type: cell-based
[3] = target: T2, GIRK4* channel (Homo sapiens, UniProt P48544, S143T); assay: TEVC, oocytes expressing GIRK4* alone versus GIRK4* and 5-HT2A receptors; assay type: cell-based; conditions: 50 µM or higher; suggests direct inhibition of GIRK4* channel
T2 sequence (P48544 1-419 S143T): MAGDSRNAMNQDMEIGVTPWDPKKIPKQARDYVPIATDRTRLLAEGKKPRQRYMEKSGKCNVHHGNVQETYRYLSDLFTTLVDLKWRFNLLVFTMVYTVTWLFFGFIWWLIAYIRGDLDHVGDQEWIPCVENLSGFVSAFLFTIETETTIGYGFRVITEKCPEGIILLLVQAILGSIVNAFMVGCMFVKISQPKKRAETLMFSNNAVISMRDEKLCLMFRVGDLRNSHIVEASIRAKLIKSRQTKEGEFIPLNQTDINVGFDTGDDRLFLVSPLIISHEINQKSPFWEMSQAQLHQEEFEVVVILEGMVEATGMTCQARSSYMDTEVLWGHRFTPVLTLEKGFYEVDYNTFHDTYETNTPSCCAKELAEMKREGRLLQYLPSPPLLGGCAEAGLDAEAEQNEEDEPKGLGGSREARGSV

[4] = target: T1, 5-HT2A receptors; assay type: cell-based; conditions: 10 µM compound, 1 µM 5-HT, TEVC
[5] = target: T1, 5-HT2A receptors; assay: TEVC, compounds alone; assay type: cell-based
Procedure, shortened: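 Xenopus oocytes were injected with 2 ng 5-HT2A receptor plus 2 ng GIRK4* and held at 18 °C for 1–4 days. Basal GIRK4* current was taken per trace as the inward current difference with versus without 3 mM BaCl2. Read-out was current inhibition.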

[6] = tested on: 5-HT2 receptor; conditions: 5-HT-induced inositol phosphate production; cited from earlier work
[7] = tested on: 5-HT2 receptor; conditions: rats, drug discrimination; cited from earlier work

T1 sequence (P28223 whole entry): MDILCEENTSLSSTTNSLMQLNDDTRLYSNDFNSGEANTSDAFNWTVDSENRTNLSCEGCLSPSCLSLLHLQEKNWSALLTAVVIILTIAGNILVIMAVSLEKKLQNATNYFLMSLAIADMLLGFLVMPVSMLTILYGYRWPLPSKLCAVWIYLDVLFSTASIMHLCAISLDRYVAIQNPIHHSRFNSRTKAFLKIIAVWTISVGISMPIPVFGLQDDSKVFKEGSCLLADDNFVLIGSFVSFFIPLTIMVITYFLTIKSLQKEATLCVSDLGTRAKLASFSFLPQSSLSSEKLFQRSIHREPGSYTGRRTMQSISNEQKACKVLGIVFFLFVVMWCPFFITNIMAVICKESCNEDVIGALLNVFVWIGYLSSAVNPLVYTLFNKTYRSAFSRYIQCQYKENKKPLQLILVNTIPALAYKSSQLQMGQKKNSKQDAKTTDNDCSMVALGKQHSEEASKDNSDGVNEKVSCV

| Compound | Ki [1] [µM] | IC50 [2] [µM] | current inhibition in oocytes expressing GIRK4* alone versus GIRK4* and 5-HT2A receptors [3] | binding affinity relative to risperidone [1] | fold lower binding affinity than risperidone (1) [1] | antagonism of 5-HT responses at highest concentration tested [4] | agonism of compound alone ([5]; concentrations tested up to 50 µM) | antagonist action in vitro [6] | antagonist action in vivo [7] | concentration yielding significant current inhibition by compound alone ([5]; oocytes, no 5-HT) [µM] |
| --- | --- | --- | --- | --- | --- | --- | --- | --- | --- | --- |
| Cl.O=C(CCCN1CCC(c2noc3cc(F)ccc23)CC1)N1CCCCC1 [compound 2, 4-(4-(6-Fluorobenzisoxazol-3-yl)piperidin-1-yl)-1-(piperidin-1-yl)butan-1-one Hydrochloride] | 0.0398 | 16.7 ± 1.39 | no significant differences |  |  |  |  |  |  |  |
| CN1CCC(c2noc3cc(F)ccc23)CC1.Cl [compound 4, 6-Fluoro-3-(1-methylpiperidin-4-yl)benzisoxazole Hydrochloride] |  | 7.4 ± 1.45 |  | half that of risperidone | 2- to 8 fold | significant inhibition |  |  |  |  |
| Fc1ccc2c(C3CCNCC3)noc2c1 [compound 5, 6-fluoro-3-(piperidin-4-yl)benzisoxazole] |  | 20.1 ± 2.24 |  |  | 13.5 fold | significant inhibition | did not exhibit significant agonism | potent 5-HT2 receptor antagonist | potent 5-HT2 receptor antagonist |  |
| Cl.Fc1ccc2c(C3CCN(CCCCN4CCCCC4)CC3)noc2c1 [compound 3] |  |  | no significant differences |  |  | no significant effects |  |  |  | ≥ 5 |
